Experimental data: ChEMBL document CHEMBL1949567, “Novel synthesis and biological evaluation of enigmols as therapeutic agents for treating prostate cancer” (ACS Med Chem Lett, 2011)
The source made the active and inactive calls. The rule behind the calls is not given here.

How the values were obtained:
[1] = tested on: LNCaP; test: Cytotoxicity against human LNCAP cells after 24 hrs by WST-1 assay; format: functional, cell-based
Method in brief: (§1)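 PC-3 (androgen-independent) and LNCaP (androgen-sensitive) prostate cancer cells treated for 24 h. Cytotoxicity read by WST-1 assay. IC50 calculated from the resulting data.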

[2] = tested on: PC-3; test: Cytotoxicity against human PC3 cells after 24 hrs by WST-1 assay; format: functional, cell-based; details: PC-3, 24 h; method in brief: as §1
[3] = tested on: PC-3; test: Anticancer activity against androgen insensitive human PC3 cells xenografted nude mouse model assessed as decrease in tumor growth rate administered at 10 mg/kg, po once daily administered from day 16 after implantation; format: functional, organism-based; design: dose 10 mg/kg
Method in brief: (§2)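 Nude mice bearing established PC-3 tumors (n = 10) given 10 mg/kg daily by oral gavage from day 16 after implantation, with vehicle controls. Tumor growth and body weight measured over time. Growth rates compared by mixed model for repeated measurements, weights by ANOVA.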

[4] = tested on: Mus musculus; test: Toxicity in androgen insensitive human PC3 cells xenografted nude mouse model assessed as body weight change administered at 10 mg/kg, po once daily administered from day 16 after implantation; format: organism-based, PC-3; design: dose 10 mg/kg, route oral; details: in vivo; method in brief: as §2
[5] = Tmax in CD-1/Swiss Webster mouse at 30 mg/kg, po by LC/MS/MS analysis; format: ADME, organism-based; design: dose 30 mg/kg, route oral; details: in vivo
Method in brief: (§3)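 Outbred male Swiss Webster or CD-1 mice, n = 3 per time point, single oral dose of 10 or 30 mg/kg in 10% ethanol/90% olive oil given at 5 mL/kg. Blood drawn from submandibular vein or retro-orbital plexus at set time points. PK parameters calculated from mean plasma concentrations (nM).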

[6] = Tmax in CD-1/Swiss Webster mouse at 10 mg/kg, po by LC/MS/MS analysis; format: ADME, organism-based; design: dose 10 mg/kg, route oral; details: in vivo; method in brief: as §3
[7] = Cmax in CD-1/Swiss Webster mouse at 10 mg/kg, po by LC/MS/MS analysis; format: ADME, organism-based; design: dose 10 mg/kg, route oral; details: in vivo; method in brief: as §3
[8] = Cmax in CD-1/Swiss Webster mouse at 30 mg/kg, po by LC/MS/MS analysis; format: ADME, organism-based; design: dose 30 mg/kg, route oral; details: in vivo; method in brief: as §3
[9] = Half life in CD-1/Swiss Webster mouse at 10 mg/kg, po by LC/MS/MS analysis; format: ADME, organism-based; design: dose 10 mg/kg, route oral; details: in vivo; method in brief: as §3
[10] = Half life in CD-1/Swiss Webster mouse at 30 mg/kg, po by LC/MS/MS analysis; format: ADME, organism-based; design: dose 30 mg/kg, route oral; details: in vivo; method in brief: as §3
[11] = AUC (0 to t) in CD-1/Swiss Webster mouse at 10 mg/kg, po by LC/MS/MS analysis; format: ADME, organism-based; design: dose 10 mg/kg, route oral; details: plasma; method in brief: as §3
[12] = AUC (0 to t) in CD-1/Swiss Webster mouse at 30 mg/kg, po by LC/MS/MS analysis; format: ADME, organism-based; design: dose 30 mg/kg, route oral; details: plasma; method in brief: as §3
[13] = AUC (0 to infinity) in CD-1/Swiss Webster mouse at 10 mg/kg, po by LC/MS/MS analysis; format: ADME, organism-based; design: time infinity, dose 10 mg/kg, route oral; details: plasma; method in brief: as §3
[14] = AUC (0 to infinity) in CD-1/Swiss Webster mouse at 30 mg/kg, po by LC/MS/MS analysis; format: ADME, organism-based; design: time infinity, dose 30 mg/kg, route oral; details: plasma; method in brief: as §3
[15] = Apparent volume of distribution during terminal phase in CD-1/Swiss Webster mouse at 10 mg/kg, po by LC/MS/MS analysis; format: ADME, organism-based; design: dose 10 mg/kg, route oral; details: in vivo, read-out: Vz/F; method in brief: as §3
[16] = tested on: Mus musculus; test: (§4) Apparent volume of distribution during terminal phase in CD-1/Swiss Webster mouse at 30 mg/kg, po by LC/MS/MS analysis; format: ADME, organism-based; design: dose 30 mg/kg, route oral; details: in vivo; method in brief: as §3
[17] = Apparent oral clearance in CD-1/Swiss Webster mouse at 10 mg/kg, po by LC/MS/MS analysis; format: ADME, organism-based; design: dose 10 mg/kg, route oral; details: in vivo; method in brief: as §3
[18] = Apparent oral clearance in CD-1/Swiss Webster mouse at 30 mg/kg, po by LC/MS/MS analysis; format: ADME, organism-based; design: dose 30 mg/kg, route oral; details: in vivo; method in brief: as §3
[19] = Drug uptake in rat prostate tissue at 100 mg/kg, po; format: ADME, organism-based, Prostate gland; design: dose 100 mg/kg, route oral; details: in vivo, read-out: Drug uptake
[20] = tested on: LNCaP; test: Anticancer activity against androgen sensitive human LNCAP cells xenografted nude mouse model assessed as reduction in tumor growth rate administered at 10 mg/kg, po once daily after day 14 of implantation measured on day 36 relative to control; format: functional, organism-based; design: dose 10 mg/kg
Method in brief: (§5)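 Nude mice bearing palpable subcutaneous LNCaP tumors (n = 10–12 per group). Castration or sham surgery on Day 13 after implantation. Daily oral gavage of 10 mg/kg or vehicle from Day 14. Tumor growth followed over time and body weights monitored. Controls sacrificed Day 36 for tumor burden; some groups continued longer. Growth analysed by mixed model for repeated measurements, weights by ANOVA.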

[21] = tested on: LNCaP; test: Anticancer activity in androgen sensitive human LNCAP cells xenografted castrated mouse model assessed as reduction in tumor growth rate administered at 10 mg/kg, po once daily from day 14 after implantation measured on day 38 relative to control; format: functional, organism-based; design: dose 10 mg/kg; method in brief: as §5
[22] = tested on: PC-3; test: Anticancer activity against androgen insensitive human PC3 cells xenografted nude mouse model assessed as decrease in tumor growth rate administered at 10 mg/kg, po once daily administered from day 22 to day 34 after implantation relative to control; format: functional, organism-based; design: dose 10 mg/kg
Method in brief: (§6)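 Nude mice bearing PC-3 xenografts (n = 15). Daily oral gavage at 10 mg/kg from Day 22 to Day 34 after implantation. Docetaxel 15 mg/kg or vehicle given i.p. on Days 22 and 29, alone or combined with gavage. Tumor growth and body weight followed. Growth analysed by mixed model for repeated measurements, weights by ANOVA.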

[23] = tested on: PC-3; test: Anticancer activity against androgen insensitive human PC3 cells xenografted nude mouse model assessed as decrease in tumor growth rate administered at 10 mg/kg, po once daily administered from day 22 to day 34 after implantation coadministered with docetaxel relative to control; format: functional, organism-based; design: dose 10 mg/kg; method in brief: as §6
[24] = tested on: Mus musculus; test: Toxicity in androgen sensitive human LNCAP cells xenografted nude mouse model assessed as body weight change at 10 mg/kg, po once daily after day 14 of implantation; format: organism-based; design: dose 10 mg/kg, route oral; details: in vivo; method in brief: as §5
[25] = tested on: Mus musculus; test: Toxicity in androgen sensitive human LNCAP cells xenografted castrated mouse model assessed as body weight change at 10 mg/kg, po once daily after day 14 of implantation; format: organism-based; design: dose 10 mg/kg, route oral; details: in vivo; method in brief: as §5
[26] = tested on: Mus musculus; test: Toxicity in androgen insensitive human PC3 cells xenografted nude mouse model assessed as body weight change administered at 10 mg/kg, po once daily administered from day 22 to day 34 after implantation; format: organism-based, PC-3; design: dose 10 mg/kg, route oral; details: in vivo; method in brief: as §6
[27] = tested on: PC-3; test: Anticancer activity against androgen insensitive human PC3 cells xenografted nude mouse model assessed as decrease in tumor growth rate administered at 10 mg/kg, po once daily administered from day 16 after implantation
[28] = as §4; format: ADME, organism-based; design: dose 30 mg/kg, route oral; details: CD-1/Swiss Webster, in vivo, read-out: Vz/F; method in brief: as §3
[29] = tested on: PC-3; test: Anticancer activity against androgen insensitive human PC3 cells xenografted nude mouse model assessed as decrease in tumor growth rate administered at 15 mg/kg, ip administered once in a week on day 22 to day 29 after implantation relative to control; format: functional, organism-based; design: dose 15 mg/kg; method in brief: as §6

SMILES	IC50 [1] [µM]	IC50 [2] [µM]	Activity [3]	Activity [4] [%]	Tmax [5] [h]	Tmax [6] [h]	Cmax [7] [µM]	Cmax [8] [µM]	half-life [9] [h]	half-life [10] [h]	AUC(0-t) [11] [µM·h]	AUC(0-t) [12] [µM·h]	AUC(0-inf) [13] [µM·h]	AUC(0-inf) [14] [µM·h]	Vd/F [15] [L/kg]	CL/F [17] [L/h/kg]	CL/F [18] [L/h/kg]	other results
CCCCCCCCCCCCC[C@H](O)C[C@@H](O)[C@H](C)N	5	9.7	Active	0.3	–	–	–	–	–	–	–	–	–	–	–	–	–	–
CCCCCCCCCCCCC[C@H](O)C[C@H](O)[C@H](C)N [ENIGMOL]	9.7	10.3	Active	–	2	2	0.137	0.705	11	5	1.88	5.96	2.54	6.96	211	13	14	Vz/F [16]: 107 L/kg; concentration [19]: 10 µM; Activity [20]: Active; Activity [21]: Active; Activity [22]: Active; Activity [23]: Active; Activity [24]: < 6%; Activity [25]: < 6%; Activity [26]: 0.3%; Activity [27]: Active
CCCCCCCCCCCCC[C@@H](O)C[C@@H](O)[C@H](C)N	50	49.3	–	–	–	–	–	–	–	–	–	–	–	–	–	–	–	–
CCCCCCCCCCCCC[C@H](O)C[C@H](O)[C@H](C)NC	25	10.5	–	–	2	4	0.232	1.11	15	12	3.86	13.6	5.99	17.9	117	5	5	Vd/F [28]: 90 L/kg
CCCCCCCCCCCCC[C@@H](O)C[C@H](O)[C@H](C)N	9.7	10.2	Active	0.3	–	–	–	–	–	–	–	–	–	–	–	–	–	–
CC(=O)O[C@@]12CO[C@@H]1C[C@H](O)[C@@]1(C)C(=O)[C@H](O)C3=C(C)[C@@H](OC(=O)[C@H](O)[C@@H](NC(=O)OC(C)(C)C)c4ccccc4)C[C@@](O)([C@@H](OC(=O)c4ccccc4)[C@H]21)C3(C)C	–	–	–	–	–	–	–	–	–	–	–	–	–	–	–	–	–	Activity [29]: Active
